Reference: ChEMBL document CHEMBL4393661, “PRODRUGS FOR NITROREDUCTASE BASED CANCER THERAPY- 2: Novel amide/Ntr combinations targeting PC3 cancer cells” (Eur J Med Chem, 2019)

What was measured:
Putative nitroreductase [1] = target: T1, Putative nitroreductase (Staphylococcus saprophyticus subsp. saprophyticus (strain ATCC 15305 / DSM20229 / NCIMB 8711 / NCTC 7292 / S-41), UniProt Q4A0P1); test: Prodrug conversion assessed as Staphylococcus saprophyticus nitroreductase mediated P2 metabolite formation in presence of FDH cofactor regeneration system at 100 uM by HPLC analysis; format: ADME; details: isolated protein
T1 sequence (Q4A0P1 whole entry): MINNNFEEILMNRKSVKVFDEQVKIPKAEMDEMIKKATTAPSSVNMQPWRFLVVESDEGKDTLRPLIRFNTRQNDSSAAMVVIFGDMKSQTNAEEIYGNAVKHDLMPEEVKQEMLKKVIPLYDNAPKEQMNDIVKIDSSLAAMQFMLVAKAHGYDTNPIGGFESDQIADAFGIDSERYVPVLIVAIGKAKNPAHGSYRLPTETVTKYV
How it was run: (§1)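 This was a coupled regeneration reaction: 100 µM substrate in Tris/Cl pH 7.5 with 5–15% DMSO, plus 100 µM NADH, 10 µM NAD+, 0.1 mg/mL BSA, 200 µM sodium formate, 30 µg/mL Ssap-NtrB and 30 µg/mL Candida methylica FDH, at 25 °C. Aliquots were taken over time, quenched 1:1 with cold acetonitrile and analysed by C18 HPLC using program II (20→80→20% ACN). Peak areas were read at 254 and 340 nm.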

[2] = Cytotoxicity against human PC3 cells assessed as cell viability at 9 to 150 uM measured after 48 hrs by MTT assay relative to control; format: cell-based, PC-3; details: read-out: Activity
How it was run: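 They were treated for 48 h at 9, 18, 39, 78 and 150 µM, with 1% DMSO as vehicle control. Viability was read by MTT at 550 nm.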

Putative nitroreductase [3] = target: T1, Putative nitroreductase; test: Prodrug conversion assessed as Staphylococcus saprophyticus nitroreductase mediated P4 metabolite formation in presence of FDH cofactor regeneration system at 100 uM by HPLC analysis; format: ADME; details: isolated protein; how it was run: as §1
Putative nitroreductase [4] = target: T1, Putative nitroreductase; test: Substrate activity at Staphylococcus saprophyticus nitroreductase expressed in Escherichia coli assessed as retention time in the presence of NADPH at 150 uM by HPLC analysis (0 to 5 mins at 20% ACN, 25 to 35 min at 80% ACN, 40 to 45 min at 20% ACN); format: ADME
Putative nitroreductase [5] = target: T1, Putative nitroreductase; test: Substrate activity at Staphylococcus saprophyticus nitroreductase expressed in Escherichia coli assessed as retention time […] at 150 uM by HPLC analysis (0 to 5 mins at 20 % ACN, 15 to 22 min at 80% ACN, 27-32 AT 20% ACN); format: ADME
[6] = target: T2, Staphylococcus saprophyticus nitroreductase (Staphylococcus saprophyticus subsp. saprophyticus (strain ATCC 15305 / DSM20229 / NCIMB 8711 / NCTC 7292 / S-41), UniProt Q4A0P1); test: Substrate activity at Staphylococcus saprophyticus nitroreductase expressed in Escherichia coli assessed as half life in the presence of NADPH at 150 uM by HPLC analysis (0 to 5 mins at 20% ACN, 25 to 35 min at 80% ACN, 40 to 45 min at 20% ACN); format: ADME
T2 sequence (Q4A0P1 whole entry): T1 sequence (Q4A0P1 whole entry)

[7] = Cytotoxicity against human HUVEC cells assessed as cell viability at 9 to 150 uM measured after 48 hrs by MTT assay relative to control; format: cell-based; details: read-out: Activity
How it was run: (§2)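 Hep3B and HUVEC cells were grown in high-glucose medium with 10% heat-inactivated FBS and 2 mM glutamine at 37 °C in 5% CO2. Cells were seeded at 5x10^4 per well and left 24 h to attach. They were then exposed for 48 h to 150, 75, 39, 19 and 9 µM, with 1% DMSO as vehicle control. Viability was read by MTT at 550 nm as (OD sample/OD control)×100.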

[8] = target: T2, Staphylococcus saprophyticus nitroreductase; test: Substrate activity at Staphylococcus saprophyticus nitroreductase expressed in Escherichia coli assessed as half life […] at 150 uM by HPLC analysis (0 to 5 mins at 20 % ACN, 15 to 22 min at 80% ACN, 27-32 AT 20% ACN); format: ADME
Putative nitroreductase [9] = target: T1, Putative nitroreductase; test: Prodrug conversion assessed as Staphylococcus saprophyticus nitroreductase mediated P3 metabolite formation in presence of FDH cofactor regeneration system at 100 uM by HPLC analysis; format: ADME; details: isolated protein; how it was run: as §1
Putative nitroreductase [10] = target: T1, Putative nitroreductase; test: Prodrug conversion assessed as Staphylococcus saprophyticus nitroreductase mediated P1 metabolite formation in presence of FDH cofactor regeneration system at 100 uM by HPLC analysis; format: ADME; details: isolated protein; how it was run: as §1
[11] = Cytotoxicity against human Hep3B cells assessed as cell viability at 9 to 150 uM measured after 48 hrs by MTT assay relative to control; format: cell-based, Hep 3B2; details: read-out: Activity; how it was run: as §2
Putative nitroreductase [12] = target: T1, Putative nitroreductase; test: Prodrug conversion assessed as Staphylococcus saprophyticus nitroreductase mediated P5 metabolite formation in presence of FDH cofactor regeneration system at 100 uM by HPLC analysis; format: ADME; details: isolated protein; how it was run: as §1
Putative nitroreductase [13] = target: T1, Putative nitroreductase; test: (§3) Prodrug conversion assessed Staphylococcus saprophyticus nitroreductase expressed in Escherichia coli-mediated N,N'-(cyclohexane-1,4-diyl)bis(4-aminobenzamide) formation by measuring retention time at 100 uM incubated for 15 mins in presence of FDH cofactor regeneration system by HPLC analysis; format: ADME; details: 0.25 h; how it was run: as §1
PC-3 [14] = test: Cytotoxicity in human PC3 cells assessed as reduction in cell viability at 180 nM measured after 48 hrs by SRB assay; format: cell-based; details: pc-3, 48 h, 0.18 µM
How it was run: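 They were exposed for 48 h to prodrug alone at 180 nM final, without enzyme or NADH, with 25 mM Tris-HCl as vehicle control. Cells were fixed with 12.5% TCA for 1 h at 4 °C, stained with 0.4% SRB and read at 492 nm as % cell survival, in triplicate.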

Putative nitroreductase [15] = target: T1, Putative nitroreductase; test: Prodrug conversion assessed Staphylococcus saprophyticus nitroreductase expressed in Escherichia coli-mediated N,N'-(cyclohexane-1,4-diyl)bis(4-aminobenzamide) formation at 100 uM incubated for 15 mins by HPLC analysis; format: ADME; details: 0.25 h
Putative nitroreductase [16] = target: T1, Putative nitroreductase; test: Substrate activity at Staphylococcus saprophyticus nitroreductase expressed in Escherichia coli assessed as retention time […] at 100 uM by HPLC analysis (0 to 5 mins at 20 % ACN, 15 to 22 min at 80% ACN, 27-32 AT 20% ACN); format: ADME
Putative nitroreductase [17] = target: T1, Putative nitroreductase; test: as §3, with “time of metabolite” for “time”; format: ADME; details: 0.25 h; how it was run: as §1
Putative nitroreductase [18] = target: T1, Putative nitroreductase; test: Prodrug conversion assessed Staphylococcus saprophyticus nitroreductase expressed in Escherichia coli-mediated 4-amino-N-(4-(4-(hydroxyamino)benzamido)cyclohexyl)benzamide formation at 100 uM incubated for 15 mins by HPLC analysis; format: ADME; details: 0.25 h
Putative nitroreductase [19] = target: T1, Putative nitroreductase; test: as §3, with “N,N'-(cyclohexane-1,4-diyl)bis(4-(hydroxyamino)benzamide)” for “N,N'-(cyclohexane-1,4-diyl)bis(4-aminobenzamide)”; format: ADME; details: 0.25 h; how it was run: as §1
Putative nitroreductase [20] = target: T1, Putative nitroreductase; test: as §3, with “4-amino-N-(4-(4-(hydroxyamino)benzamido)cyclohexyl)benzamide” for “N,N'-(cyclohexane-1,4-diyl)bis(4-aminobenzamide)”; format: ADME; details: 0.25 h; how it was run: as §1
PC-3 [21] = test: Cytotoxicity against human PC3 cells assessed as reduction in cell viability measured after 48 hrs in presence of Staphylococcus saprophyticus nitroreductase and NADH by SRB assay; format: cell-based; details: PC-3, 48 h
How it was run: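 Prodrug at 180, 18 or 1.8 nM was premixed with Ssap-NtrB (31 µg/mL final) and NADH (600 µM final; 900 µM for CB1954) in 25 mM Tris-HCl pH 7.5, then added for 48 h under aerobic conditions. Cells were fixed with 12.5% TCA, stained with SRB and read at 492 nm, in triplicate.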

[22] = Solubility of the compound in 15% DMSO; format: physicochemical
Putative nitroreductase [23] = target: T1, Putative nitroreductase; test: Substrate activity at Staphylococcus saprophyticus nitroreductase expressed in Escherichia coli assessed as retention time in the presence of NADPH at 100 uM by HPLC analysis (0 to 5 mins at 20% ACN, 25 to 35 min at 80% ACN, 40 to 45 min at 20% ACN); format: ADME
Putative nitroreductase [24] = target: T1, Putative nitroreductase; test: Prodrug conversion assessed Staphylococcus saprophyticus nitroreductase expressed in Escherichia coli-mediated N,N'-(cyclohexane-1,4-diyl)bis(4-(hydroxyamino)benzamide) formation at 100 uM incubated for 15 mins by HPLC analysis; format: ADME; details: 0.25 h
Putative nitroreductase [25] = target: T1, Putative nitroreductase; test: Prodrug conversion assessed Staphylococcus saprophyticus nitroreductase expressed in Escherichia coli-mediated 4-(hydroxyamino)-N-(4-(4-nitrobenzamido)cyclohexyl)benzamide formation at 100 uM incubated for 15 mins by HPLC analysis; format: ADME; details: 0.25 h
[26] = target: T2, Staphylococcus saprophyticus nitroreductase; test: Substrate activity at Staphylococcus saprophyticus nitroreductase expressed in Escherichia coli assessed as half life […] at 100 uM by HPLC analysis (0 to 5 mins at 20% ACN, 25 to 35 min at 80% ACN, 40 to 45 min at 20% ACN); format: ADME
Putative nitroreductase [27] = target: T1, Putative nitroreductase; test: Prodrug conversion assessed Staphylococcus saprophyticus nitroreductase expressed in Escherichia coli-mediated PP (4-(hydroxyamino)phenyl)(piperidin-1-yl)methanone metabolite formation by measuring retention time of metabolite at 100 uM incubated for 15 mins by HPLC analysis; format: ADME; details: 0.25 h
How it was run: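 Recombinant Ssap-NtrB, Ni-column purified, was used at 2.5 µg/mL. Substrate at 100 µM was reacted with 200 µM NADH in 25 mM Tris/Cl pH 7.5 with 10% DMSO at 25 °C for 15 min. The reaction was stopped 1:1 with cold acetonitrile and run on C18 RP-HPLC at 1 mL/min with a 20–80% ACN gradient. Peaks were detected at 254 and 340 nm.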

Putative nitroreductase [28] = target: T1, Putative nitroreductase; test: Prodrug conversion assessed Staphylococcus saprophyticus nitroreductase expressed in Escherichia coli-mediated (4-aminophenyl)(piperidin-1-yl)methanone metabolite formation by measuring retention time in presence of FDH cofactor regeneration system at 100 uM by HPLC analysis; format: ADME; how it was run: as §1
Putative nitroreductase [29] = target: T1, Putative nitroreductase; test: Prodrug conversion assessed Staphylococcus saprophyticus nitroreductase expressed in Escherichia coli-mediated PP (4-(hydroxyamino)phenyl)(piperidin-1-yl)methanone metabolite formation by measuring retention time in presence of FDH cofactor regeneration system at 100 uM by HPLC analysis; format: ADME; how it was run: as §1
[30] = target: T2, Staphylococcus saprophyticus nitroreductase; test: Substrate activity at Staphylococcus saprophyticus nitroreductase expressed in Escherichia coli assessed as half life […] at 100 uM by HPLC analysis (0 to 5 mins at 20 % ACN, 15 to 22 min at 80% ACN, 27-32 AT 20% ACN); format: ADME

CCN(C(C)=O)c1cc([N+](=O)[O-])cc([N+](=O)[O-])c1
Drug metabolism (Putative nitroreductase [1]): Metabolite_Detected | viability at 48 h, up to 150 µM [2]: > 80% | Drug metabolism (Putative nitroreductase [3]): Metabolite_Detected | Retention_time (Putative nitroreductase [4]): 16.85 min | Retention_time (Putative nitroreductase [5]): 14.55 min | half-life [6]: < 1.2 min | viability at 48 h, up to 150 µM [7]: > 80% | half-life [8]: < 1.2 min | Drug metabolism (Putative nitroreductase [9]): Metabolite_Detected | Drug metabolism (Putative nitroreductase [10]): Metabolite_Detected | viability at 48 h, up to 150 µM [11]: 51 to 80% | Drug metabolism (Putative nitroreductase [12]): Metabolite_Detected

O=C(NC1CCC(NC(=O)c2ccc([N+](=O)[O-])cc2)CC1)c1ccc([N+](=O)[O-])cc1 (configuration not stated)
viability at 48 h, up to 150 µM [2]: > 80% | Retention_time (Putative nitroreductase [13]): 13.48 min | Activity (PC-3 [14]): Non-Toxic | Drug metabolism (Putative nitroreductase [15]): Metabolite_Notdetected | Retention_time (Putative nitroreductase [16]): 19.96 min | viability at 48 h, up to 150 µM [7]: > 80% | Retention_time (Putative nitroreductase [17]): 13.48 min | Drug metabolism (Putative nitroreductase [18]): Metabolite_Notdetected | Retention_time (Putative nitroreductase [19]): 13.48 min | Retention_time (Putative nitroreductase [20]): 13.48 min | IC50 (PC-3 [21]): 1.79 nM | solubility [22]: Soluble | Retention_time (Putative nitroreductase [23]): 19.2 min | Drug metabolism (Putative nitroreductase [24]): Metabolite_Notdetected | viability at 48 h, up to 150 µM [11]: > 80% | Drug metabolism (Putative nitroreductase [25]): Metabolite_Detected | half-life at 100 µM [26]: < 90 min

O=C(c1ccc([N+](=O)[O-])cc1)N1CCCCC1
Retention_time (Putative nitroreductase [27]): 15.99 min | viability at 48 h, up to 150 µM [2]: > 80% | Activity (PC-3 [14]): Non-Toxic | Retention_time (Putative nitroreductase [16]): 18.22 min | Retention_time (Putative nitroreductase [28]): 22.3 min | viability at 48 h, up to 150 µM [7]: > 80% | Retention_time (Putative nitroreductase [29]): 14 min | IC50 (PC-3 [21]): 1.81 nM | solubility [22]: Soluble | Retention_time (Putative nitroreductase [23]): 17.81 min | viability at 48 h, up to 150 µM [11]: > 80% | half-life [30]: < 90 min | half-life at 100 µM [26]: < 1.2 min
